Results collected from several papers.
Protocols differ between the studies behind these lines.
Target: Cytochrome P450 2C19 (CYP2C19, Homo sapiens, UniProt P33261)
Read-out: enzyme activity
Action: inhibitor

CN(Cc1cnc2nc(N)nc(N)c2n1)c1ccc(C(=O)N2CCCCC2)cc1
IC50 (luciferase): 16.2 µM

CC(CN1c2ccccc2Sc2ccccc21)N(C)C (stereo not drawn)
IC50 (fluorescence): 40.8 µM

COc1ccn2c(Nc3ccccc3F)c(-c3ccncn3)nc2c1
IC50: 0.93 µM

C#CCN(Cc1cnc2nc(N)nc(N)c2n1)c1ccc(C(=O)N2CCC(C(=O)OC)CC2)cc1
IC50 (luciferase): 9.77 µM

CCCN(CCC)CCc1cccc2c1CC(=O)N2
IC50 (fluorescence): > 1000 µM

COc1ccc2cc3[n+](cc2c1OC)CCc1cc2c(cc1-3)OCO2
IC50: > 10 µM

COc1ccc2[nH]c([S+]([O-])Cc3ncc(C)c(OC)c3C)nc2c1 (stereo not drawn)
IC50 (fluorescence): 32 µM

O=C(NCCN1CCCC1)c1cc(-c2ccc(CN3CCOCC3)cc2)nc2ccc(F)cc12
IC50 (human, liver microsomes): > 100 µM

Cc1cc2c(F)c(Oc3ncnn4cc(OC[C@@H](C)O)c(C)c34)ccc2[nH]1
IC50 (fluorescence; 15 min): 3.64 µM

COC(=O)C1CCN(C(=O)c2ccc(N(Cc3ccccc3)Cc3cnc4nc(N)nc(N)c4n3)cc2)CC1
IC50 (luciferase): 0.195 µM

CC1=CC(=O)C(C(C)C)=CC1=O
IC50 (fluorescence; pH 7.4): 3.6 µM

C=CC(=O)Nc1cc(Nc2nccc(Nc3cc(Cl)c(F)cc3C(C)(C)O)n2)c(OC)cc1N1CC[C@@H](N(C)C)C1
IC50 (human, liver microsomes): > 30 µM
